The text below walks through data of ChEMBL document CHEMBL4765366, “Targeting fungal virulence factor by small molecules: Structure-based discovery of novel secreted aspartic protease 2 (SAP2) inhibitors” (Eur J Med Chem, 2020).

Structures are written as SMILES. pIC50: −log10 of the molar value. The source made the active and inactive calls. No cut-off for these calls is given here.

The subject of experiment [1] is Candida albicans. Kind of experiment: Inhibition of recombinant Candida albicans SAP2 at 100 uM using Dabcyl-Arg-Lys-Pro-Ala-Leu-Phe-Phe-Arg-Leu-Glu (EDANS)-Arg-OH as substrate incubated for 30 mins followed by substrate addition and measured after 30 mins by spectrophotometry relative to control. Particulars: time 60.0 min. The procedure, abridged:
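FRET assay with purified expressed C. albicans SAP2 in 50 mM sodium citrate, 50 mM NaCl, pH 4.5. Compound (diluted in DMSO) was preincubated with enzyme 30 min before adding the Dabcyl/EDANS peptide substrate (18.75 μM solution in DMSO). Reaction ran 30 min at 30 °C, then fluorescence was read at ex 340, em 485 nm. Pepstatin A was the positive control.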

Experiment [2] can be described thus: Inhibition of recombinant Candida albicans SAP2 using Dabcyl-Arg-Lys-Pro-Ala-Leu-Phe-Phe-Arg-Leu-Glu (EDANS)-Arg-OH as substrate incubated for 30 mins followed by substrate addition and measured after 30 mins by spectrophotometry.
Experiment [3] concerns Candida albicans. Kind of experiment: Downregulation of SAP2 in azole resistant Candida albicans 0304103 at 64 ug/ml by qRT-PCR analysis. It counts as functional. Particulars: dose 64.0 µg/ml.
The test system of experiment [4] is Candida tropicalis. Kind of experiment: Antibiofilm activity against azole resistant Candida tropicalis 10186 assessed as inhibition of biofilm formation incubated for 24 hrs by XTT-dye based assay. It counts as functional, organism-based. Particulars: dose 4-64 µg/ml. The essentials: (§1)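 Cell suspensions (1.0 × 10^5 CFU/mL) were adhered for 90 min at 37°C, then rinsed three times with PBS. Compounds were added at a range of concentrations from 2 mg/mL DMSO stocks, with fluconazole as the positive control. Plates were cultured 24 h at 37°C, and biofilm was measured semi-quantitatively by XTT reduction.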

Experiment [5] deals with Candida tropicalis. Description: Antibiofilm activity against azole resistant Candida tropicalis 10186 assessed as inhibition of biofilm formation at 64 ug/ml incubated for 24 hrs by XTT-dye based assay relative to control. It is filed as functional. The procedure, abridged: as §1
In experiment [6] the test system is Candida albicans. Kind of experiment: Antibiofilm activity against azole resistant Candida albicans 0304103 assessed as inhibition of biofilm formation incubated for 24 hrs by XTT-dye based assay. It counts as functional, organism-based. Particulars: dose 4-64 µg/ml. The essentials: as §1
Experiment [7] has as its system Candida albicans. Description: Antifungal activity against azole resistant Candida albicans 0304103 infected in ICR mouse assessed as reduction in fungal burden in kidney at 10 mg/kg, ip administered for 4 days. Particulars: time 4.0 day. It is filed as functional, organism-based. The essentials:
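Female ICR mice (20–25 g) were immunosuppressed with cyclophosphamide, 100 mg/kg ip in saline. After 24 h they were infected iv with 0.2 mL of 1×10^5 CFU/mL cells. Starting 24 h after infection, mice (4 per group) received the drug ip once daily for four days; controls received saline or fluconazole 10 mg/kg. Kidneys were homogenized and plated on YPD at 30°C for log10 CFU.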

The test system of experiment [8] is Candida albicans. Kind of experiment: Antibiofilm activity against azole resistant Candida albicans 0304103 assessed as inhibition of biofilm formation at 64 ug/ml incubated for 24 hrs by XTT-dye based assay relative to control. It counts as functional. The essentials:
as §1

In the case of `O=C(O)COc1ccc(/C=C2\C(=O)N(c3ccc(Cl)cc3)N=C2c2ccccc2)cc1`, in the experiment with Candida albicans [1], the inhibition came to 96%. Besides, in experiment [2], the pIC50 was 4.89.
The corresponding values for `O=C(O)COc1ccc(/C=C2\C(=O)N(c3ccccc3)N=C2c2ccccc2)cc1` are 94% and 4.74.
`Cc1ccc(-c2ccc3c(c2)N(Cc2ccc(C(F)(F)F)cc2)C(=O)/C3=C/c2ccc(OCC(=O)O)cc2OCC(=O)O)cc1`: the outcome with Candida albicans [3] was Active. For the same compound, the inhibition result with Candida tropicalis [4] is “Dose-dependent effect”; in the experiment on Candida albicans [1], 100%; in the experiment with Candida albicans [6], “Dose-dependent effect”. The inhibition at 64 µg/mL in the experiment with Candida tropicalis [5] was above 50%.
For the compound `COc1ccc(N2N=C(c3ccccc3)/C(=C/c3ccc(OCC(=O)O)cc3OCC(=O)O)C2=O)cc1`, the inhibition in the experiment with Candida albicans [1] was 94%. Also, the pIC50 in experiment [2] was 4.80.
As to `CN(C)c1ccc(/C=C2\C(=O)N(c3ccccc3)N=C2c2ccccc2)cc1`, the inhibition in the experiment on Candida albicans [1] is 11%.
`OC(Cn1cncn1)(Cn1cncn1)c1ccc(F)cc1F`: the outcome with Candida albicans [7] was Active.
As to `O=C(O)COc1ccc(/C=C2\C(=O)N(c3ccc(F)cc3F)N=C2c2ccccc2)c(OCC(=O)O)c1`, the inhibition with Candida albicans [1] worked out at 86%. Also, in experiment [2], the pIC50 is 4.49.
With `O=C(O)COc1ccccc1/C=C1\C(=O)N(c2cccc(Cl)c2)N=C1c1ccccc1`, the inhibition with Candida albicans [1] worked out at 70%. For the same compound, the pIC50 in experiment [2] was 4.26.
The matching figures for `O=C(O)COc1ccc(/C=C2\C(=O)N(c3ccccc3)N=C2c2ccccc2)c(OCC(=O)O)c1`: 99% and 5.00.
On to `CCOc1ccc(/C=C2\C(=O)N(c3ccccc3)N=C2c2ccccc2)cc1`, for which the inhibition with Candida albicans [1] is 5%.
Take `Cc1ccc(-c2ccc3c(c2)N(Cc2ccc(S(C)(=O)=O)cc2)C(=O)/C3=C/c2ccc(OCC(=O)O)cc2OCC(=O)O)cc1`: the inhibition result in the experiment on Candida tropicalis [4] was “Dose-dependent effect”; in the experiment with Candida albicans [1], 100%; in the experiment on Candida albicans [6], “Dose-dependent effect”.
As to `Cc1ccc(N2N=C(c3ccccc3)/C(=C/c3ccc(OCC(=O)O)c(OCC(=O)O)c3)C2=O)cc1`, the inhibition in the experiment on Candida albicans [1] was found to be 85%. In addition, the pIC50 in experiment [2] was 4.65.
The matching figures for `O=C(O)COc1ccc(/C=C2\C(=O)N(c3cccc(Cl)c3)N=C2c2ccccc2)cc1OCC(=O)O`: 82% and 4.64.
As for `Cc1ccc(CN2C(=O)C(=Cc3ccc(OCC(=O)O)cc3OCC(=O)O)C(=O)N2Cc2ccc(C)cc2)cc1`, in the experiment on Candida albicans [1], the inhibition stood at 94%. Besides, the pIC50 in experiment [2] was 4.76.
Consider `COc1ccc(N2N=C(c3ccccc3)/C(=C/c3ccc(OCC(=O)O)cc3)C2=O)cc1`, for which the inhibition in the experiment with Candida albicans [1] was 95%. The pIC50 in experiment [2] is 4.69.
As for `O=C1/C(=C\c2ccc(O)cc2)C(c2ccccc2)=NN1c1ccccc1`, the inhibition in the experiment with Candida albicans [1] came out at 12%.
Still for that read-out and setting: then `CCc1ccc(/C=C2\C(=O)N(c3ccccc3)N=C2c2ccccc2)cc1`, with 7%.
Same read-out and setting: the value for `O=C1/C(=C\c2ccc(Br)cc2)C(c2ccccc2)=NN1c1ccccc1` was 10%.
Turning to `Cc1ccc(N2N=C(c3ccccc3)/C(=C/c3ccccc3OCC(=O)O)C2=O)cc1`, the inhibition in the experiment with Candida albicans [1] was found to be 63%. In experiment [2], the pIC50 was 4.14.
`CCn1cc(/C=C(\NC(=O)c2ccccc2OC)C(=O)NCCO)c2ccccc21`: the pIC50 in experiment [2] was 4.34.
As to `COc1ccc(N2N=C(c3ccccc3)/C(=C/c3ccccc3OCC(=O)O)C2=O)cc1`, the inhibition with Candida albicans [1] was found to be 64%. Further, in experiment [2], the negative logarithm of the IC50 (pIC50) was 4.15.
In the case of `Cc1ccc(N2N=C(c3ccccc3)/C(=C/c3ccc(OCC(=O)O)cc3)C2=O)cc1`, in the experiment on Candida albicans [1], the inhibition stood at 93%. For the same compound, the pIC50 in experiment [2] is 4.67.
The matching figures for `O=C(O)COc1ccccc1/C=C1\C(=O)N(c2ccccc2)N=C1c1ccccc1`: 68% and 4.21.
Turning to `O=C(O)COc1ccccc1/C=C1\C(=O)N(c2ccc(F)cc2)N=C1c1ccccc1`, in the experiment with Candida albicans [1], the inhibition is 46%.
Consider `CC(C)CC(=O)N[C@H](C(=O)N[C@H](C(=O)N[C@@H](CC(C)C)[C@@H](O)CC(=O)N[C@@H](C)C(=O)N[C@@H](CC(C)C)[C@@H](O)CC(=O)O)C(C)C)C(C)C` [PEPSTATIN], for which the inhibition in the experiment with Candida albicans [1] came to 100%. Also, the pIC50 in experiment [2] was 7.66.
The corresponding values for `O=C(O)COc1ccc(/C=C2\C(=O)N(c3ccc(Cl)cc3)N=C2c2ccccc2)cc1OCC(=O)O` are 70% and 4.33.
Consider `Cc1ccc(-c2ccc3c(c2)N(Cc2ccc(C#N)cc2)C(=O)/C3=C/c2ccc(OCC(=O)O)cc2OCC(=O)O)cc1`, for which the outcome in the experiment with Candida albicans [3] was Active. The inhibition result was “Dose-dependent effect” with Candida tropicalis [4], 100% in the experiment on Candida albicans [1] and “Dose-dependent effect” with Candida albicans [6]. The inhibition at 64 µg/mL in the experiment with Candida albicans [8] is above 50%.
As for `O=C(O)COc1ccc(/C=C2\C(=O)N(c3ccccc3)N=C2c2ccccc2)cc1OCC(=O)O`, the inhibition with Candida albicans [1] worked out at 86%. The pIC50 in experiment [2] is 4.73.
For the compound `O=C(O)COc1ccc(/C=C2\C(=O)N(c3ccc(F)cc3)N=C2c2ccccc2)cc1`, the inhibition in the experiment on Candida albicans [1] was 71%. In addition, the pIC50 in experiment [2] was 4.40.
Turning to `COc1ccc(N2N=C(c3ccccc3)/C(=C/c3ccc(OCC(=O)O)c(OCC(=O)O)c3)C2=O)cc1`, the inhibition with Candida albicans [1] is 88%. The pIC50 in experiment [2] was 4.67.
As to `COc1ccc(CN2C(=O)/C(=C/c3ccc(OCC(=O)O)cc3OCC(=O)O)c3ccc(-c4ccc(C)cc4)cc32)cc1`, in the experiment on Candida albicans [1], the inhibition was 29%.
Consider `O=C(O)COc1ccc(/C=C2\C(=O)N(c3ccc(F)cc3)N=C2c2ccccc2)c(OCC(=O)O)c1`, for which the inhibition in the experiment on Candida albicans [1] came out at 93%. For the same compound, the negative-log IC50 (pIC50) in experiment [2] was 4.75.
`Cc1ccc(-c2ccc3c(c2)N(Cc2ccc(Cl)cc2)C(=O)/C3=C/c2ccc(OCC(=O)O)cc2OCC(=O)O)cc1`: the outcome with Candida albicans [3] was Active. Also, the inhibition result is “Dose-dependent effect” in the experiment on Candida tropicalis [4], 100% with Candida albicans [1] and “Dose-dependent effect” with Candida albicans [6]. Moreover, the inhibition at 64 µg/mL in the experiment on Candida tropicalis [5] and in the experiment on Candida albicans [8] was above 50% in each case.
For the compound `O=C(O)COc1ccc(/C=C2\C(=O)N(c3ccc(F)cc3)N=C2c2ccccc2)cc1OCC(=O)O`, in the experiment with Candida albicans [1], the inhibition amounted to 83%. The pIC50 in experiment [2] is 4.47.
The matching figures for `O=C(O)COc1ccccc1/C=C1\C(=O)N(c2ccc(Cl)cc2)N=C1c1ccccc1`: 60% and 4.12.
Regarding `CC(=O)c1ccc(CN2C(=O)/C(=C/c3ccc(OCC(=O)O)cc3OCC(=O)O)c3ccc(-c4ccc(C)cc4)cc32)cc1`, in the experiment on Candida albicans [3], the result was Active. Also, the inhibition in the experiment with Candida albicans [1] is 90%.
`O=C(O)COc1ccc(/C=C2\C(=O)N(c3cccc(Cl)c3)N=C2c2ccccc2)cc1`: the inhibition with Candida albicans [1] was determined as 90%. Also, the pIC50 in experiment [2] is 4.58.
The matching figures for `O=C(O)COc1ccc(/C=C2\C(=O)N(c3cccc(Cl)c3)N=C2c2ccccc2)c(OCC(=O)O)c1`: 99% and 4.94.
`COc1cc([C@H]2C(C(=O)c3ccc([N+](=O)[O-])cc3)=C(O)C(=O)N2CCCCCC(=O)O)ccc1O`: the pIC50 in experiment [2] was 4.19.
`Cc1ccc(CN2C(=O)/C(=C\c3ccc(OCC(=O)O)cc3OCC(=O)O)N(Cc3ccc(C)cc3)C2=O)cc1`: in the experiment on Candida albicans [1], the inhibition worked out at 91%. Further, in experiment [2], the pIC50 is 4.62.
Turning to `Cc1ccc(-c2ccc3c(c2)N(Cc2ccc(F)cc2)C(=O)/C3=C/c2ccc(OCC(=O)O)cc2OCC(=O)O)cc1`, the inhibition in the experiment with Candida albicans [1] was determined as 58%.
Regarding `O=C(O)COc1ccc(/C=C2\C(=O)N(c3ccc(Cl)cc3)N=C2c2ccccc2)c(OCC(=O)O)c1`, in the experiment on Candida albicans [1], the inhibition stood at 99%. For the same compound, the pIC50 in experiment [2] is 4.97.
For `Cc1ccc(N2N=C(c3ccccc3)/C(=C/c3ccc(OCC(=O)O)cc3OCC(=O)O)C2=O)cc1`, the inhibition in the experiment on Candida albicans [1] was 99%. Besides, in experiment [2], the negative logarithm of the IC50 (pIC50) was 4.87.
